Assay results as given in ChEMBL document CHEMBL1147105, “In vitro and in vivo activities of PD 0305970 and PD 0326448, new bacterial gyrase/topoisomerase inhibitors with potent antibacterial activities versus multidrug-resistant gram-positive and fastidious organism groups” (2007).

Assays:
Enterococcus faecalis [1] = test: Antibacterial activity against VanB-resistant Enterococcus faecalis; format: functional
Method in brief: (§1)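 Broth microdilution MIC per CLSI guidelines, incubated at 35°C. Cation-adjusted Mueller-Hinton broth for nonfastidious organisms and staphylococci. Streptococci tested in the same broth with 3% lysed horse blood. Anaerobes tested in supplemented Brucella broth inside an anaerobe chamber (5% CO2, 5% H2, 90% N2), read after 48 h. Strains were mainly recent clinical isolates with confirmed identity.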

Enterococcus faecium [2] = test: Antibacterial activity against Enterococcus faecium; format: functional; method in brief: as §1
Enterococcus faecium [3] = test: Antibacterial activity against VanB-resistant Enterococcus faecium; format: functional; method in brief: as §1
[4] = system: Enterococcus casseliflavus; test: Antibacterial activity against Enterococcus casseliflavus; format: functional
Enterococcus gallinarum = test: Antibacterial activity against Enterococcus gallinarum; format: functional
Corynebacterium jeikeium = test: Antibacterial activity against Corynebacterium jeikeium; format: functional
Method in brief: (§2)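 Broth microdilution MIC following CLSI guidelines, in cation-adjusted Mueller-Hinton broth containing 3% lysed horse blood, incubated at 35°C. Clinical isolates with identity confirmed. Reported as MIC range, MIC50 and MIC90.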

Corynebacterium sp. = test: Antibacterial activity against Corynebacterium sp.; format: functional; method in brief: as §2
Haemophilus influenzae = test: Antibacterial activity against beta-lactamase negative Haemophilus influenzae; format: functional
Method in brief: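 Broth microdilution MIC following CLSI guidelines, in Haemophilus test medium at 35°C.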

Legionella pneumophila = test: Antibacterial activity against Legionella pneumophila; format: functional
Method in brief: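 Broth microdilution MIC per CLSI guidelines, run in buffered yeast extract α-ketoglutarate broth at 35°C and read after 48 h.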

Moraxella catarrhalis = test: Antibacterial activity against beta-lactamase positive Moraxella catarrhalis; format: functional
Citrobacter koseri = test: Antibacterial activity against Citrobacter diversus; format: functional
Method in brief: (§3)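 Broth microdilution MIC following CLSI guidelines, in cation-adjusted Mueller-Hinton broth, incubated at 35°C. Recent clinical isolates and reference strains, with identity confirmed by automated and standard microbiological methods. Results reported as MIC range, MIC50 and MIC90.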

Citrobacter freundii = test: Antibacterial activity against Citrobacter freundii; format: functional; method in brief: as §3
Escherichia coli = test: Antibacterial activity against Escherichia coli; format: functional; method in brief: as §3
Klebsiella pneumoniae = test: Antibacterial activity against Klebsiella pneumoniae; format: functional; method in brief: as §3
Salmonella typhimurium = test: Antibacterial activity against Salmonella enterica serovar Typhimurium; format: functional, Salmonella enterica subsp. enterica serovar Typhimurium; method in brief: as §3
Shigella sonnei = test: Antibacterial activity against Shigella sonnei; format: functional; method in brief: as §3
Serratia marcescens = test: Antibacterial activity against Serratia marcescens; format: functional; method in brief: as §3
Acinetobacter sp. = test: Antibacterial activity against Acinetobacter sp.; format: functional; method in brief: as §3
Burkholderia cepacia = test: Antibacterial activity against Burkholderia cepacia; format: functional; method in brief: as §3
Pseudomonas aeruginosa = test: Antibacterial activity against Pseudomonas aeruginosa; format: functional; method in brief: as §3
[5] = system: Stenotrophomonas maltophilia; test: Antibacterial activity against Stenotrophomonas maltophilia; format: functional; method in brief: as §3
Actinomyces sp. = test: Antibacterial activity against Actinomyces sp.; format: functional
Fusobacterium sp. = test: Antibacterial activity against Fusobacterium sp.; format: functional
Method in brief: (§4)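 Anaerobic broth microdilution MIC following CLSI guidelines, in supplemented Brucella broth. Run in an anaerobe chamber under 5% CO2, 5% H2 and 90% N2 at 35°C, and read after 48 h. Reported as MIC range, MIC50 and MIC90.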

[6] = system: Peptostreptococcus anaerobius; test: Antibacterial activity against Peptostreptococcus anaerobius; format: functional; method in brief: as §4
Finegoldia magna = test: Antibacterial activity against Peptostreptococcus magnus; format: functional; method in brief: as §4
Streptococcus pyogenes = test: Antibacterial activity against Streptococcus pyogenes; format: functional
Method in brief: (§5)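 Broth microdilution MIC following CLSI guidelines, in cation-adjusted Mueller-Hinton broth with 3% lysed horse blood. Plates incubated at 35°C. Clinical isolates and reference strains, with identity confirmed by standard microbiological methods.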

Clostridium perfringens = test: Antibacterial activity against Clostridium perfringens; format: functional; method in brief: as §1
Fusobacterium nucleatum = test: Antibacterial activity against Fusobacterium nucleatum; format: functional; method in brief: as §4
Clostridioides difficile = test: Antibacterial activity against Clostridium difficile; format: functional; method in brief: as §4
[7] = system: Bacteroides thetaiotaomicron; test: Antibacterial activity against Bacteroides thetaiotaomicron; format: functional; method in brief: as §4
Bacteroides fragilis = test: Antibacterial activity against Bacteroides fragilis; format: functional; method in brief: as §4
Staphylococcus aureus [8] = test: Antibacterial activity against oxacillin-resistant Staphylococcus aureus; format: functional; method in brief: as §1
Staphylococcus aureus [9] = test: Antibacterial activity against vancomycin-intermediate Staphylococcus aureus; format: functional; method in brief: as §1
[10] = system: Staphylococcus epidermidis; test: Antibacterial activity against oxacillin-resistant Staphylococcus epidermidis; format: functional; method in brief: as §1
[11] = system: Staphylococcus haemolyticus; test: Antibacterial activity against Staphylococcus haemolyticus; format: functional; method in brief: as §2
Staphylococcus warneri = test: Antibacterial activity against Staphylococcus warneri; format: functional; method in brief: as §3
Alloiococcus otitis = test: Antibacterial activity against Alloiococcus otitidis; format: functional
Method in brief: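 MIC by broth microdilution following CLSI guidelines, in cation-adjusted Mueller-Hinton broth with 3% lysed horse blood. Incubated at 35°C and read after 48 h. Reported as MIC range, MIC50 and MIC90.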

Streptococcus equinus = test: Antibacterial activity against Streptococcus bovis; format: functional; method in brief: as §5
Streptococcus sanguinis = test: Antibacterial activity against Streptococcus sanguis; format: functional; method in brief: as §5
Streptococcus pneumoniae [12] = test: Antibacterial activity against penicillin-susceptible Streptococcus pneumoniae; format: functional; method in brief: as §1
Streptococcus pneumoniae [13] = test: Antibacterial activity against levofloxacin-resistant Streptococcus pneumoniae; format: functional; method in brief: as §1
Enterococcus faecalis [14] = test: Antibacterial activity against Enterococcus faecalis; format: functional; method in brief: as §1
Enterococcus faecalis [15] = test: Antibacterial activity against VanA-resistant Enterococcus faecalis; format: functional; method in brief: as §1
Prevotella bivia = test: Antibacterial activity against Prevotella bivia; format: functional; method in brief: as §4
[16] = system: Prevotella melaninogenica; test: Antibacterial activity against Prevotella melaninogenica; format: functional; method in brief: as §4
Prevotella sp. = test: Antibacterial activity against Prevotella sp.; format: functional; method in brief: as §4
Streptococcus mitis = test: Antibacterial activity against Streptococcus mitis; format: functional; method in brief: as §5
Streptococcus viridans = test: Antibacterial activity against Streptococcus viridans; format: functional; method in brief: as §5
Salmonella enteritidis = test: Antibacterial activity against Salmonella enterica serovar Enteritidis; format: functional, Salmonella enterica subsp. enterica serovar Enteritidis; method in brief: as §3

Cc1c(N2CC[C@@H]([C@H](C)N)C2)c(F)cc2c(=O)[nH]c(=O)n(C3CC3)c12
32 µg/mL: MIC90 (Serratia marcescens) | MIC50 (Burkholderia cepacia) | MIC50 [5] | MIC90 [7]
> 64 µg/mL: MIC90 (Citrobacter freundii) | MIC90 (Burkholderia cepacia) | MIC90 (Pseudomonas aeruginosa)
0.25 µg/mL: MIC50 (Enterococcus faecalis [1]) | MIC50 [4] | MIC90 [4] | MIC50 (Enterococcus gallinarum) | MIC50 (Haemophilus influenzae) | MIC50 (Staphylococcus aureus [8]) | MIC (Staphylococcus aureus [9]) | MIC50 [10] | MIC90 [10] | MIC50 [11] | MIC50 (Enterococcus faecalis [14]) | MIC (Enterococcus faecalis [15])
4 µg/mL: MIC90 (Enterococcus faecium [2]) | MIC50 (Klebsiella pneumoniae) | MIC90 (Salmonella typhimurium) | MIC90 (Shigella sonnei) | MIC50 (Serratia marcescens) | MIC50 (Acinetobacter sp.) | MIC90 (Salmonella enteritidis)
16 µg/mL: MIC90 (Klebsiella pneumoniae) | MIC50 [7] | MIC90 (Bacteroides fragilis)
2 µg/mL: MIC50 (Citrobacter koseri) | MIC50 (Escherichia coli) | MIC50 (Salmonella typhimurium) | MIC50 (Shigella sonnei) | MIC50 (Clostridium perfringens) | MIC50 (Clostridioides difficile) | MIC90 (Prevotella bivia) | MIC90 [16] | MIC90 (Prevotella sp.) | MIC50 (Salmonella enteritidis)
0.008 µg/mL: MIC50 (Alloiococcus otitis) | MIC90 (Alloiococcus otitis)
64 µg/mL: MIC90 (Acinetobacter sp.) | MIC90 [5]
1 µg/mL: MIC50 (Enterococcus faecium [2]) | MIC (Enterococcus faecium [3]) | MIC90 (Corynebacterium jeikeium) | MIC90 (Corynebacterium sp.) | MIC (Actinomyces sp.) | MIC90 [11]
0.03 µg/mL: MIC50 (Streptococcus pyogenes) | MIC90 (Streptococcus pyogenes) | MIC50 (Streptococcus sanguinis) | MIC50 (Streptococcus pneumoniae [12]) | MIC50 (Streptococcus mitis) | MIC50 (Streptococcus viridans)
8 µg/mL: MIC90 (Citrobacter koseri) | MIC50 (Citrobacter freundii) | MIC90 (Escherichia coli) | MIC50 (Pseudomonas aeruginosa) | MIC90 (Clostridium perfringens) | MIC90 (Clostridioides difficile) | MIC50 (Bacteroides fragilis)
0.5 µg/mL: MIC90 (Enterococcus faecalis [1]) | MIC90 (Enterococcus gallinarum) | MIC50 (Corynebacterium jeikeium) | MIC50 (Corynebacterium sp.) | MIC90 (Haemophilus influenzae) | MIC50 (Legionella pneumophila) | MIC90 (Legionella pneumophila) | MIC50 (Moraxella catarrhalis) | MIC90 (Moraxella catarrhalis) | MIC90 (Staphylococcus aureus [8]) | MIC90 (Enterococcus faecalis [14]) | MIC50 (Prevotella bivia) | MIC50 [16] | MIC50 (Prevotella sp.)
0.125 µg/mL: MIC (Fusobacterium sp.) | MIC (Fusobacterium nucleatum) | MIC (Staphylococcus warneri)
0.06 µg/mL: MIC [6] | MIC (Finegoldia magna) | MIC50 (Streptococcus equinus) | MIC90 (Streptococcus equinus) | MIC90 (Streptococcus sanguinis) | MIC90 (Streptococcus pneumoniae [12]) | MIC50 (Streptococcus pneumoniae [13]) | MIC90 (Streptococcus pneumoniae [13]) | MIC90 (Streptococcus mitis) | MIC90 (Streptococcus viridans)
